Laboratory results as given in PubChem BioAssay.
Activity calls are given as the source filed them.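 How the source made its calls, unless noted: active means compounds giving at least 50% inhibition in the cell-based MKP-3 phosphatase rescue imaging test; inactive means the rest.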

How the values were obtained:
[1] = inhibitors of TNFa-induced NFkB p65 translocation, primary screen, imaging, HUVEC, MLSMR starter and 10KST1 sets (AID 438;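 active means inhibition above 20% together with a positive visual image hit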;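 further: compound added about 3h40 before a 20 min TNFalpha stimulation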;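 on inhibition: signal is the nuclear over cytoplasmic p65 intensity ratio per well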); settings: HUVEC TNFa-induced p65 nuclear translocation; cell count: measured here: nuclei count (cytotoxicity indicator), at 2.08 µM; inhibition: at 2 µM, stronger effect = higher value, 0% TNFa-plus-vehicle, 100% no-TNFa wells
[2] = endothelial E-selectin expression blockers – imaging, HUVEC, immunofluorescence, MLSMR starter and 10KST1 sets, primary screen (AID 487;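 active means visually confirmed hit in the image check and inhibition above 20%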;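 on inhibition: signal is fraction of cell area covered by stained E-selectin grains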;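 on nuclei count: 100% = median nuclei count of all wells on the same plate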); settings: HUVEC TNFalpha-induced E-selectin immunofluorescence imaging, at 2 µM; inhibition: stronger effect = higher value; nuclei count: measured here: cell number, toxicity
[3] = Primary imaging screen for DUSP6 inhibitors that restore phospho-Erk in transfected HeLa cells, chemical complementation (AID 609); settings: HeLa MKP-3 transfected, phospho-Erk imaging KS statistic, at 10 µM, cells stimulated with TPA for 15 min;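 on inhibition: phospho-Erk level distribution per well compared with pooled transfected vehicle control wells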
[4] = molecular target: Dual specificity protein phosphatase 6 (Homo sapiens) (UniProt Q16828); test: as above; settings: HeLa MKP-3 transfected, phospho-Erk imaging KS statistic; at 10 µM; stronger effect = higher value; cells stimulated with TPA for 15 min
[5] = molecular target: Voltage-gated potassium channel subunit beta-2 (Rattus norvegicus) (UniProt P62483); test: inhibitors of rat Kvbeta2 reductase activity – biochemical, NADPH fluorescence, primary screen (AID 622;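 active means fluorescence slope higher than the sample average by over 3 SD, cut at about -0.22 in these data, passing the limit was not always enough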;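 further: slope of raw intensity against log time taken from 70 to 1610 s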); settings: recombinant KvBeta, 4-cyanobenzaldehyde reduction, at 10 µM, stronger effect = higher value
[6] = molecular target: Voltage-gated potassium channel subunit beta-2 (Rattus norvegicus) (UniProt P62483); test: enhancers of rat Kvbeta2 NADPH turnover – biochemical, NADPH fluorescence, primary screen (AID 623;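 active means NADPH fluorescence slope more negative than the mean of all samples by about 3 SD, 99.7% confidence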;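 further: fluorescence intensity change per second fitted from 20 to 320 s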); settings: Recombinant KvBeta, NADPH fluorescence decrease slope, 10 min; at 10 µM; stronger effect = lower value
[7] = molecular target: Alpha-2C adrenergic receptor (Homo sapiens) (UniProt P18825); test: compounds altering alpha2C-coupled GIRK flux – cell-based, HEK293 alpha2C/GIRK1/2, thallium flux, primary screen (AID 624;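 active means fluorescence slope after compound addition differing from the mean of all screened samples at 99.7% confidence, in either direction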;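 further: slope of fluorescence ratio to pre-addition baseline per second over 15 to 24 s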); settings: thallium flux BTC fluorescence, at 10 µM, actives lie on both sides
[8] = inhibitors of larval lipid processing in zebrafish, primary screen, whole organism, PED6 fluorescence, gall bladder and intestine (AID 686;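 active means a full or partial loss of lipid-probe fluorescence in the fish gall bladder, intestine or both, judged by eye; inactive means no fluorescence loss, or compound toxic to the fish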;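 further: larvae 5 to 7 days old with five fish per well; signal comes from phospholipase A2 cleavage of quenched PED6 carried via bile; overnight exposure to compound and PED6 before scoring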); settings: Zebrafish larvae PED6 lipid processing, fluorescence scoring; screened at 20 µM (by protocol)
Procedure, shortened: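 system = live zebrafish larvae aged 5-7 days, whole organism | probe or stimulus = ingested quenched lipid PED6 at 100 nM | doses = 20 µM single dose | timing = overnight exposure | detection = fluorescence microscopy with visual scoring of gall bladder and intestine | read-out = visual per-well fluorescence inhibition score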

[9] = loss of swimming-algae plug formation – whole organism, Chlamydomonas reinhardtii, WT vs cilia-less mutant, absorbance, 96-well, primary screen (AID 463189;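 active means inhibition at or above 50% relative to wild type and mutant plate controls; inactive means inhibition below 50%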;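 further: 0% = wild type cc124 cells in DMSO and 100% = ciliumless bld1 mutant cells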); settings: Chlamydomonas reinhardtii gravitaxis, OD600 absorbance, 2 days; at 10 µM; stronger effect = higher value
[10] = measured here: cell density z-score
[11] = measured here: nuclear c-Myc green intensity z-score
[12] = measured here: nuclear pErk red intensity z-score, stronger effect = higher value

Chain of Voltage-gated potassium channel subunit beta-2 (Rattus norvegicus) (P62483 whole entry, looked up): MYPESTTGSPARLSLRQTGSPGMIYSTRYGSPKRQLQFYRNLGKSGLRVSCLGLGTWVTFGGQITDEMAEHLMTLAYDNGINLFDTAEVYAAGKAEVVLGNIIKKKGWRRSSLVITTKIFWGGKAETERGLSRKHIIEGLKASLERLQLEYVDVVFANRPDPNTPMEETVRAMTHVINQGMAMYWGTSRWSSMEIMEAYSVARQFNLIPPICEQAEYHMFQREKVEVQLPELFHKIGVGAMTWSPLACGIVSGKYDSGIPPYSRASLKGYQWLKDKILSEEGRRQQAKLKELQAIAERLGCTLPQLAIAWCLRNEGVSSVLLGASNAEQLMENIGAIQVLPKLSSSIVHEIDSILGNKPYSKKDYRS
Chain of Dual specificity protein phosphatase 6 (Homo sapiens) (Q16828 whole entry, looked up): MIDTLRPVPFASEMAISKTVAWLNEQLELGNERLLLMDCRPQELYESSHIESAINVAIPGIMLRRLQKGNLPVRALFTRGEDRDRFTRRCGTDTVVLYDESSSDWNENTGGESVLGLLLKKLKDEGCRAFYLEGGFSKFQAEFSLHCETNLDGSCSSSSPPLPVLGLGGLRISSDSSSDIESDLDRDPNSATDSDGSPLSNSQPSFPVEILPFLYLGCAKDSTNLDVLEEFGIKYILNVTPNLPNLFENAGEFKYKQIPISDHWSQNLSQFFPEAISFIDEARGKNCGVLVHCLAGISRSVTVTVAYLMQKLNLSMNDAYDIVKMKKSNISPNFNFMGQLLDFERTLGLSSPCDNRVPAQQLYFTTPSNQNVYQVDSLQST
Chain of Alpha-2C adrenergic receptor (Homo sapiens) (P18825 whole entry, looked up): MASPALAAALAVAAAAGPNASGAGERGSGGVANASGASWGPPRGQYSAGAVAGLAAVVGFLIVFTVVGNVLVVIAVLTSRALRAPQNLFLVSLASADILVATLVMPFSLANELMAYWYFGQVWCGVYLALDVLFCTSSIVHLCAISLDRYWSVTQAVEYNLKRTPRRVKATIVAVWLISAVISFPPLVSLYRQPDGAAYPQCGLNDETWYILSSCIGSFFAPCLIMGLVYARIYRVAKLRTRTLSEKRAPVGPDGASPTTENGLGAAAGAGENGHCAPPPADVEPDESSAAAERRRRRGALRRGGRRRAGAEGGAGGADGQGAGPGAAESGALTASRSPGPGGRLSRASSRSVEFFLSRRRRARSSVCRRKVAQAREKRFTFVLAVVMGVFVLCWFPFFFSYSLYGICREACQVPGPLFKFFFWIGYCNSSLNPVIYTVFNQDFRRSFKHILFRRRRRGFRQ

Compound	cell count [1]	inhibition [1]	inhibition [2]	nuclei count [2]	z-score [3, 10]	z-score [3, 11]	z-score [3, 12]	inhibition [4]	fluorescence slope [5]	NADPH fluorescence slope [6]	slope [7]	outcome [8]	inhibition [9]
CN=C1c2cc3c(Br)c(OC)ccc3n2CCN1C	550	-16.9% (inactive)	-28.8% (inactive)	142%	0.29	-0.368	0.361	8.31% (inactive)	-0.493 (inactive)	-5.7e-05 (inactive)	0.00409 (inactive)	inactive; toxic	-2.97% (inactive)
C=CCOC(=O)C1=C(C)NC(SCC(=O)N(CC)CC)=C(C#N)C1c1ccco1 (configuration not stated)	361	-9.9% (inactive)	-137% (inactive)	153%	-0.539	-0.441	0.117	-5.89% (inactive)	-0.417 (inactive)	-1.8e-05 (inactive)	0.00442 (inactive)	inactive; toxic	-0.086% (inactive)
CCCCOc1ccc(C(=O)OC2CC(C)N(C)CC2C)cc1 (configuration not stated)	358	-21.6% (inactive)	-186% (inactive)	155%	-0.354	-1.1	-0.696	-14% (inactive)	-0.46 (inactive)	-0.000115 (inactive)	0.00554 (inactive)	inactive	144% (active)
S=c1[nH]nc(-c2ccccc2)n1Cc1ccccc1	506	0% (inactive)	-83.3% (inactive)	170%	0.046	1.63	-0.862	7.48% (inactive)	-0.391 (inactive)	-9.1e-05 (inactive)	0.00591 (inactive)	inactive	-5.83% (inactive)
O=C(NCc1ccco1)c1ccc(=O)oc1	352	-6% (inactive)	-89.9% (inactive)	167%	0.958	0.118	-1.31	23.4% (inactive)	-0.471 (inactive)	-0.000178 (inactive)	0.00508 (inactive)	inactive	2.62% (inactive)
COc1cc(NC2=CC(=O)CC(C)(C)C2)cc(OC)c1OC	584	-15% (inactive)	-72.4% (inactive)	141%	-0.351	-0.143	0.715	-1.98% (inactive)	-0.488 (inactive)	-3.8e-05 (inactive)	0.00597 (inactive)	inactive	-4.05% (inactive)
CC1(C)Cc2c(sc3nc4n(c(=O)c23)CCC4)CO1	700	-9.4% (inactive)	43.7% (inactive)	159%	-1.3	1.46	1.2	2.71% (inactive)	-0.377 (inactive)	-6e-05 (inactive)	0.00549 (inactive)	inactive	-8.7% (inactive)
Cn1c(=O)c2c(nc(NCc3ccc4c(c3)OCO4)n2Cc2ccc(F)cc2)n(C)c1=O	600	3.1% (inactive)	-39.4% (inactive)	152%	-0.468	-0.0841	-0.555	-2.91% (inactive)	-0.511 (inactive)	-8.9e-05 (inactive)	0.00456 (inactive)	inactive	2.97% (inactive)
COc1ccc(C(=O)/C=C/Nc2cccc(C)n2)cc1OC	553	-2.4% (inactive)	-95.1% (inactive)	164%	-1.16	0.461	0.22	-1.12% (inactive)	-0.33 (inactive)	-2.1e-05 (inactive)	0.00813 (inactive)	inactive	-7.36% (inactive)
CCCCc1c(C)nn(-c2nnc3c4ccccc4n(C)c3n2)c1C	575	-12.6% (inactive)	-37.2% (inactive)	161%	-0.575	2.07	-0.403	7.73% (inactive)	-0.48 (inactive)	-5.6e-05 (inactive)	0.00441 (inactive)	inactive	21.4% (inactive)
Cc1cc(C)c(-n2c(O)c(C=NCCN3CCOCC3)c(=O)[nH]c2=O)c(C)c1	594	6.5% (inactive)	19% (inactive)	152%	0.606	-1.55	-1.1	14% (inactive)	-0.334 (inactive)	-5e-07 (inactive)	0.00437 (inactive)	inactive	0.886% (inactive)
COc1ccc(C(CC(=O)O)NC(=O)OC(C)(C)C)cc1 (configuration not stated)	352	-12.3% (inactive)	-60.6% (inactive)	167%	0.0535	0.856	1.62	-7.01% (inactive)	-0.414 (inactive)	-0.000134 (inactive)	0.00454 (inactive)	inactive	-3.6% (inactive)
Cc1cc(C)nc(N(C#N)CC(=O)N(c2ccccc2)C(C)C)n1	584	-10.3% (inactive)	50% (inactive)	140%	-1.19	-0.154	2.33	-11% (inactive)	-0.345 (inactive)	-2.8e-05 (inactive)	0.00548 (inactive)	inactive	5.11% (inactive)
O=C1CC(NCc2ccc3c(c2)OCO3)C(=O)N1Cc1ccc2c(c1)OCO2 (configuration not stated)	521	5.6% (inactive)	-127% (inactive)	139%	0.834	0.684	-0.627	15.8% (inactive)	-0.505 (inactive)	-3.7e-05 (inactive)	0.00655 (inactive)	inactive	17.7% (inactive)
